# Published values gathered from unrelated publications.
# Each line is one published result; the experiments were not run side by side.
# Target: Serine/threonine-protein kinase SIK2 (SIK2, Homo sapiens, UniProt Q9H0K1)
SMILES,read-out,action,method,tested at,measurement,result
FC(F)(F)Oc1cccc(-c2cnc3ccc(-c4ccncc4)nn23)c1,enzyme activity,inhibitor,radiometric,5 µM,activity vs control,69%
N#CCCc1ccc2c(c1)-c1[nH]c3ccc([N+](=O)[O-])cc3c1CC(=O)N2,cell-free assay,,,0.5 µM,remaining signal,44.2%
Cc1cc(NC(=O)c2cccc(S(F)(F)(F)(F)F)c2)cc(-n2ccn3nc(-c4cccnc4)cc23)c1,cell-free assay,,competition with immobilised ligand,1 µM,remaining binding,100%
COc1cc(/C=C/C(=O)CC(=O)/C=C/c2ccc(O)c(OC)c2)ccc1O,enzyme activity,inhibitor,,1 µM,activity vs control,83%
COc1cc(-c2cc(-c3ccc(N4CCNCC4)cc3)cnc2N)cc(OC)c1OC,enzyme activity,inhibitor,,0.1 µM,inhibition,66%
CCOc1cc(-c2nncn2C)ccc1Nc1ncc2cc(C)nc(NCC(C)(C)C)c2n1,enzyme activity,inhibitor,FRET,1 µM,inhibition,< 15%
COc1cc2ncnc(Nc3ccc(Oc4ccccc4)c(C)c3C)c2cc1OC,enzyme activity,inhibitor,,1 µM,inhibition,0%
O=C1NC(=O)c2cc(Nc3ccc(F)cc3)c(Nc3ccc(F)cc3)cc21,cell-free assay,,,0.5 µM,remaining signal,103%
CNC(=O)Nc1ccc2c(c1)[C@@]1(CC2)OC(=O)N(CC(=O)N(Cc2ccc(F)cc2)[C@@H](C)C(F)(F)F)C1=O,cell-free assay,,competition with immobilised ligand,1 µM,remaining binding,88%
CC(C)(O)[C@H]1CC[C@H](Nc2ccc3ncc(-c4cccc(C(F)(F)F)c4)n3n2)CC1,enzyme activity,inhibitor,,1 µM,remaining activity,47.7%
Cc1ccc(C(=O)Nc2ccc(CN3CCN(C)CC3)c(C(F)(F)F)c2)cc1C#Cc1cnc2cccnn12,enzyme activity,inhibitor,,23.5 nM,remaining activity,67%
COc1cc(Cl)c(C(=O)N[C@@H](CN[C@H]2CC[C@@H](N)CC2)Cc2ccc(C#N)cc2)cc1-c1ccc(CN[C@H](C)c2ccc(C)cc2)o1,enzyme activity,inhibitor,,1 µM,remaining activity,96%
O=C(NCCCC1CCCCC1)c1ccc(CNC(=O)c2cnn(-c3ccccc3)c2C(F)(F)F)cc1,cell-free assay,,competition with immobilised ligand,0.1 µM,remaining binding,100%
O=C(Nc1cnn(-c2csc(C(=O)NC3COC3)c2)c1)Nc1ccccc1Cl,enzyme activity,inhibitor,,5 µM,remaining activity,97%
CNCc1ccccc1-c1csc([C@@H](C)Nc2nc(C)nc3cc(OC)c(OC)cc23)c1,cell-free assay,,competition with immobilised ligand,1 µM,remaining binding,100%
CC(C)(C)c1nc(-c2cccc(NS(=O)(=O)c3c(F)cccc3F)c2F)c(-c2ccnc(N)n2)s1,enzyme activity,inhibitor,radiometric,1 µM,remaining activity,98%
CN(C)C(=O)Cn1cc(-c2nc(C3(c4ccc(-c5cnc(N)nc5)cc4)CC3)no2)cn1,cell-free assay,,competition with immobilised ligand,1 µM,remaining binding,100%
O=C(Nc1cnn(-c2csc(C(=O)NC3COC3)c2)c1)Nc1c(F)cccc1Cl,enzyme activity,inhibitor,,5 µM,remaining activity,95.8%
O=C1Nc2ccc(Cl)cc2C1=Cc1cc(Cl)c(O)c(Cl)c1,cell-free assay,,,0.5 µM,remaining signal,95%
